Myeloid diff 2 = promotes myeloid progenitor differentiation. ER-HoxA9 myeloid progenitors, lysozyme-GFP differentiation, flow cytometry. calls only at 10 µM. hit rate 1% among 360,000. AID 624256;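 active = normalized GFP-positive differentiation at or above the plate's own cutoff, the solvent-only control mean plus 3 SD; inconclusive = no clear call, values can overlap the other calls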;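 note: cells exposed to compound for four days before flow analysis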
PP5 inh = inhibitors of human protein phosphatase 5 (PP5) | P53041 | purified PP5c, OMFP substrate fluorescence | inhibition, % at 6.7 µM | hit rate 0.18% among 320,000;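 active = inhibition above the campaign's mean inhibition across all tested compounds plus 3 SD, cut at about 9.5% in these data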
Target sequence (P53041 whole entry, looked up): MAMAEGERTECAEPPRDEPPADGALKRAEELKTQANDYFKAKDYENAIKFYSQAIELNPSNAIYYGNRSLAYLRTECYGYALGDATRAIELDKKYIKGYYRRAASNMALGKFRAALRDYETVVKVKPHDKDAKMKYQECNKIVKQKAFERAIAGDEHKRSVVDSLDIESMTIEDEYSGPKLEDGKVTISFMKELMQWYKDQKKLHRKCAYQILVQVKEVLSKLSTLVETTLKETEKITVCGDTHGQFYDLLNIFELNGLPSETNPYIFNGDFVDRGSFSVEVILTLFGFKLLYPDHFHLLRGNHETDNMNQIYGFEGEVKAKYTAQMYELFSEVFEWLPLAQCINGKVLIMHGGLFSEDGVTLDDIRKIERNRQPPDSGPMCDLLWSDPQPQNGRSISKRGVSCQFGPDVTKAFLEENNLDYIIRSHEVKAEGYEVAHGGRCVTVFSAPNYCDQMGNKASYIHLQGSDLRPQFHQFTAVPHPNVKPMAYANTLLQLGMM
NadD block = NadD (S. aureus) enzyme inhibition; purified NadD enzyme, colorimetric absorbance read-out; inhibition, % at 20 µM; hit rate 0.78% among 360,000; in the data active = inhibition above about 26%
CTSL1 counter = cathepsin L1 inhibition, PFM18AAP counter-screen. recombinant F. hepatica cathepsin L1, Z-Leu-Arg-MCA fluorescence. inhibition, % at 5.96 µM. hit rate 0.49% among 300,000. AID 1906;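 active = inhibition above the mean of all tested compounds plus 3 SD, set per screening campaign, cut at about 17% in these data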
core dimer inh = HCV core protein dimerization inhibition | TR-FRET GST/Flag-core106 dimerization, 1536-well | inhibition, % at 5 µM | hit rate 0.33% among 300,000 | AID 1899;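 active = inhibition above the mean of all tested compounds plus 3 SD, set per screening campaign, cut at about 45% in these data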
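Assay system: GST-tagged and Flag-tagged HCV core protein residues 1-106 / Times: compound-protein-antibody incubation 4 h at 22.5 °C / Signal: time-resolved FRET, ex 340 nm, em 617 and 671 nm / Evaluation: % inhibition based on acceptor/donor emission ratio / Benchmarks: wells lacking GST-core106 and wells with excess unlabelled core106 / Repeats: singlicate, one well per compound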
PP1 counter = counter-screen for PP5 inhibitors: inhibitors of human PP1-alpha; inhibition, % at 6.7 µM; P62136; hit rate 0.9% among 320,000; purified PP1alpha, OMFP fluorescence;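 active = inhibition above the mean inhibition of all tested compounds plus 3 SD, computed separately for each screening campaign, cut at about 15% in these data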
Hits are given with their value; i = inactive; ? = inconclusive; nt = no result given; + = active, no number. Rows were chosen to be rich in hits. Some 3.1% of all compounds tested hit in one or more screens of this group.

SMILES	Myeloid diff 2	PP5 inh	NadD block	CTSL1 counter	core dimer inh	PP1 counter
CC1(C)Cc2c(cnn2-c2ccccc2)C(NC(=O)CCN2CCCCO2)C1 (centres undefined)	i	i	i	i	i	i
Cc1ccc(C)c(C(=O)COC(=O)c2ccc(C)c(S(=O)(=O)N3CCOCC3)c2)c1	i	i	i	nt	nt	i
Cc1ccc(Cn2cccc(-c3nc4ccccc4s3)c2=O)cc1	i	i	i	i	i	i
COc1ccc(-c2nn(-c3ccccc3)cc2/C=C(\C#N)C(N)=O)cc1[N+](=O)[O-]	i	i	i	i	53.7	i
O=c1[nH]cc(S(=O)(=O)N2CCN(c3cccc(C(F)(F)F)c3)CC2)c(=O)[nH]1	i	i	i	i	i	16
COc1ccc(-n2nc3c(N4CCC(C(=O)N5CCC(C)CC5)CC4)nnc(C)c3c2C)cc1	+	i	i	i	i	i
COc1ccc(S(=O)(=O)NC(=O)C2(C)CCN2C(=O)Cc2cccc3ccccc23)cc1 (centres undefined)	i	nt	i	nt	nt	nt
CC(=O)N1CCC(C(=O)NC2CCCc3c2cnn3-c2cc(F)cc(F)c2)CC1 (centres undefined)	?	i	i	i	i	i
CCOC(=O)c1c(NC(=O)c2c(-c3ccccc3)noc2C)sc(C)c1-c1ccccc1	+	i	i	i	i	i
CCN(C(=O)c1ccc(C(C)(C)C)cc1)c1nnc(Cn2nnc3ccccc32)s1	+	i	i	i	i	i
O=C1C2C3CCCC3=C3CCCC3C2C(=O)N1c1ccc(Cl)cc1 (centres undefined)	i	i	i	i	52	i
COc1ccccc1C(=O)NC(=O)Cn1nc(C)c([N+](=O)[O-])c1C	i	i	i	i	i	i
CCn1cc(Cl)c(C(=O)N2N=C(c3ccc4ccccc4c3)CC2c2ccccc2O)n1 (centres undefined)	i	i	35.0	i	i	i
O=C(Nn1c(C2CCCCC2)nc2ccccc2c1=O)c1ccc([N+](=O)[O-])cc1Cl	i	i	i	i	i	17
Cc1cc(-c2nc3c4c5c(sc4[nH]c(=O)n3n2)CCC5)c(C)o1	i	i	i	i	55	i
Cc1cc(C(=O)OCC(=O)Nc2c(Cl)cccc2Cl)c(C)o1	i	nt	i	nt	nt	nt
Cc1ccc2nc3c(cc(C(=O)NC4CCS(=O)(=O)C4)n3Cc3ccccc3)c(=O)n2c1 (centres undefined)	i	i	i	i	i	i
Cc1cccc[n+]1C1C(c2ccccc2)C(C#N)=C(C(=C=[N-])C#N)NC1(O)C1CC1 (centres undefined)	i	i	33.9	i	i	i
C/C(=N\S(=O)(=O)c1ccc(C)cc1)N(C)C	i	i	i	i	i	i
CC(OC(=O)c1nc(Cl)ccc1Cl)C(=O)Nc1ccccc1F (centres undefined)	i	i	i	i	i	i
COc1ccc(N2Cc3cccc(C(=O)O)c3C2=O)cc1	i	i	i	i	48	i
O=C(N/N=C/c1ccco1)c1cc(-c2ccncc2)nc2ccccc12	i	nt	i	nt	nt	nt
N#C/C(=C/c1ccc(N2CCOCC2)o1)c1ccc(Br)cc1	+	i	i	i	i	i
CC(C)Nc1ncnc2c1ncn2[C@H]1CN(Cc2cccnc2)C[C@@H](CO)O1	i	nt	i	nt	nt	nt
O=C(/C=C/c1ccc2ccccc2n1)c1cc(Br)ccc1O	+	i	i	i	i	i
SMILES	Myeloid diff 2	PP5 inh	NadD block	CTSL1 counter	core dimer inh	PP1 counter
CS(=O)(=O)N(CCCC(=O)N1CCCCCC1)c1cccc(Cl)c1	i	i	i	i	i	i
Cc1ccc(CC(=O)N/N=C/c2ccc3c(c2)OCO3)cc1	i	i	i	i	i	i
CCN(CC(=O)NCc1ccc(F)cc1)C(=O)c1cccnc1SC	nt	i	i	i	i	i
Cc1cccc(NC2=Nc3ccccc3N3C2=Nc2c(c(C)nn2-c2ccccc2)C3c2ccc(O)c(O)c2)c1 (centres undefined)	i	i	62	i	46	i
COC(=O)Cc1cn(-c2ncc(C(F)(F)F)cc2Cl)c2ccccc12	i	i	i	i	i	i
Cc1c(NC(=O)c2nn(C(C)C)c(=O)c3ccccc23)c(=O)n(-c2ccccc2)n1C	i	nt	i	nt	nt	nt
CC1(NC(=O)c2cc(Cl)nc3ccccc23)CCS(=O)(=O)C1 (centres undefined)	i	i	i	nt	nt	i
COc1ccc(NC(=O)/C(C#N)=C\c2ccc(N3CCOCC3)o2)cc1	i	i	i	i	i	i
O=C(CNS(=O)(=O)c1ccccc1)OCC(=O)c1c[nH]c2ccccc12	+	i	i	nt	nt	i
CCOC(=O)c1ccc2c(c1)C1C=CCC1C(C(=O)OCC)N2 (centres undefined)	i	i	i	i	54.6	i
CCC(=O)OC1(C)C(=O)C=C2C=C(CCCC(=O)OC)OC=C2C1=O (centres undefined)	i	i	i	i	53.3	i
O=C(CN1C(=O)S/C(=C/C=C/c2ccccc2)C1=O)Nc1ccc(C(=O)O)cc1	i	i	i	i	i	i
CC1CCCCN1CC(O)COCc1ccccc1 (centres undefined)	i	nt	i	nt	nt	nt
Cc1nc2sc3c(c2c(=O)[nH]1)CCC3	i	i	i	i	i	i
CCc1c(C)nc(SCC(=O)Nc2ccc(Br)cc2)[nH]c1=O	i	i	i	i	i	i
O=C(CCc1ccc(O)cc1)NN=Cc1ccc2c(c1)OCO2	+	nt	i	nt	nt	nt
COc1ccc(NC(=O)Cn2nc(C(=O)O)c3ccccc3c2=O)cc1OC	i	i	i	i	i	i
O=C1C(Cl)=C(NCCN2CCCCC2)C(=O)c2ccccc21	?	i	i	53.6	i	i
O=C(O)c1cccnc1C(=O)c1ccccc1	i	i	i	i	i	i
COc1ccc(CCCC(=O)N/N=C/c2cccc(OC)c2O)cc1C	i	i	i	i	i	17
COc1ccc(-c2ccc3[nH]c4c(c3c2)CCN2C(=O)[C@@H]([C@H](C)O)[C@@H](N(C)C(=O)Nc3ccc(F)cc3)C[C@@H]42)cc1	i	nt	i	nt	nt	nt
CCN1CCN(C(=O)/C=C/c2ccc(C(C)C)cc2)CC1	i	i	i	16.8	i	i
COc1ccc2c(c1)c(CC(=O)NCc1cc([N+](=O)[O-])ccc1O)c(C)n2C(=O)c1ccc(Cl)cc1	i	i	33	i	i	i
CC1(C)CC(=O)C=C(c2ccc(Oc3ccccc3)cc2)C1	i	i	i	nt	nt	i
CCCC[C@@H]1CC2=C(C(=O)OC(C)(C)O2)[C@@H](c2ccc(F)cc2)O1	i	nt	i	nt	nt	nt
SMILES	Myeloid diff 2	PP5 inh	NadD block	CTSL1 counter	core dimer inh	PP1 counter
O=C(CCN1C(=O)/C(=C\C=C\c2ccccc2)SC1=S)Nc1ccc(C(=O)O)cc1	i	i	i	i	i	i
Nc1nonc1-n1nnc(C(=O)N/N=C/c2cccc(F)c2)c1CN1CCCCCC1	i	i	i	i	i	i
O=C(NCc1ccco1)/C(=C/c1ccco1)NC(=O)c1ccco1	i	i	i	19	i	i
COc1cc(OC)c(NC2=CC(=O)C(=O)c3ccccc32)cc1Cl	i	i	i	23	i	i
COc1ccc2oc(=Nc3cc(F)ccc3F)c(C(N)=O)cc2c1	+	i	i	i	i	i
CC(CCc1ccccc1)NC(=O)c1ccc(Cl)nc1 (centres undefined)	i	i	i	17	i	i
Cc1ccc(/C=N/N2C(=O)c3ccccc3NC2c2ccc(C)cc2)cc1 (centres undefined)	+	i	i	i	i	i
